ChEMBL document CHEMBL1140371, “Pyrazolo[3,4-c]pyridazines as novel and selective inhibitors of cyclin-dependent kinases” (J Med Chem, 2005)
“And” between values parts separate entries of the source, which are not always exact repeats. Equal entries are not always repeated.

Experiments:
[1] = system: HT-29; assay: Cytotoxic effect against human colon carcinoma cell line (HT-29); assay type: functional, cell-based
In short: (§1)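 MTT assay on cells in log-phase growth, seeded at 2.5 × 10³ cells/well and kept at 37 °C in 5% CO₂. Compounds were added 24 h after seeding as serial PBS dilutions of a […] DMSO stock. After 72 h exposure, MTT was added for 4 h, then DMSO; absorbance read at 570 nm. At least three experiments; IC50 taken from the mean % absorbance versus concentration.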

[2] = system: HeLa; assay: Cytotoxic effect against human cervical carcinoma cell line (HeLa); assay type: functional, cell-based; in short: as §1
[3] = Inhibitory concentration against CDK1/Cyclin B complex from Marthasterias glacialis M-phase oocytes; assay type: cell-based; conditions: oocyte
[4] = system: PC-3; assay: Cytotoxic effect against human prostate carcinoma cell line (PC-3); assay type: functional, cell-based; in short: as §1

Q: Which IC50 [1] does the source give for CC(C)(C)c1ccc(-c2[nH]nc3nnc(N)c-3c2-c2ccc(C(C)(C)C)cc2)cc1 here?
A: Its IC50 is 8.5 µM.

Q: And the IC50 [2]?
A: The IC50 was 8.78 µM.

Q: And the IC50 [3]?
A: The IC50 was over 50 µM.

Q: Which IC50 [1] does the source give for Nc1[nH]nc2nnc(-c3ccc(C(F)(F)F)cc3)c(-c3ccc(C(F)(F)F)cc3)c12 here?
A: Its IC50 is over 100 µM.

Q: What about the IC50 [2] of the same compound?
A: The IC50 was over 100 µM.

Q: And the IC50 [3]?
A: Its IC50 is over 50 µM.

Q: What does the source list for COc1ccc(-c2[nH]nc3nnc(N)c-3c2-c2ccc(OC)cc2)cc1?
A: IC50 [1]: > 100 µM; IC50 [2]: > 100 µM; IC50 [4]: > 100 µM; IC50 [3]: 15 µM

Q: Which IC50 [1] does the source give for Nc1[nH]nc2nnc(-c3ccccn3)c(-c3ccccn3)c12 here?
A: The IC50 was 73 µM.

Q: And the IC50 [2]?
A: Its IC50 is over 100 µM.

Q: And the IC50 [3]?
A: The IC50 was over 50 µM.

Q: Which IC50 [1] does the source give for Oc1[nH]nc2nnc(-c3ccccc3)c(-c3ccccc3)c12 here?
A: The IC50 was over 100 µM.

Q: And the IC50 [2]?
A: Its IC50 is over 100 µM.

Q: And the IC50 [4]?
A: The IC50 was over 100 µM.

Q: And the IC50 [3]?
A: The IC50 was over 50 µM.

Q: With Nc1ccc(-c2[nH]nc3nnc(N)c-3c2-c2ccc(N)cc2)cc1 as the compound, how does the IC50 [1] read?
A: Its IC50 is 10.5 µM.

Q: And the IC50 [2]?
A: Its IC50 is over 100 µM.

Q: And the IC50 [3]?
A: Its IC50 is over 50 µM.

Q: For Cc1n[nH]c2nnc(N)c-2c1-c1ccccc1, which IC50 [1] is on record?
A: The IC50 was over 100 µM.

Q: What about the IC50 [2] of the same compound?
A: The IC50 was 88.3 µM.

Q: What about the IC50 [4] of the same compound?
A: Its IC50 is 72.4 µM.

Q: And the IC50 [3]?
A: Its IC50 is over 50 µM.

Q: Which results are given for Nc1[nH]nc2nnc(-c3ccco3)c(-c3ccco3)c12?
A: IC50 [1]: > 100 µM; IC50 [2]: > 100 µM; IC50 [3]: 1.5 µM

Q: With Cc1n[nH]c2nnc(N)c-2c1C as the compound, how does the IC50 [1] read?
A: The IC50 was over 100 µM.

Q: And the IC50 [2]?
A: Its IC50 is over 100 µM.

Q: What about the IC50 [3] of the same compound?
A: Its IC50 is over 50 µM.

Q: Which results are given for Nc1[nH]nc2nnc(-c3ccc(-c4ccccc4)cc3)c(-c3ccc(-c4ccccc4)cc3)c12?
A: IC50 [1]: > 100 µM; IC50 [2]: > 100 µM; IC50 [3]: > 50 µM

Q: For Nc1nn(CCOCCO)c2nnc(-c3ccccc3)c(-c3ccccc3)c12, which IC50 [1] is on record?
A: The IC50 was over 100 µM.

Q: What about the IC50 [2] of the same compound?
A: The IC50 was over 100 µM.

Q: And the IC50 [4]?
A: Its IC50 is over 100 µM.

Q: And the IC50 [3]?
A: The IC50 was over 50 µM.

Q: With NNc1[nH]nc2nnc(-c3ccccc3)c(-c3ccccc3)c12 as the compound, how does the IC50 [3] read?
A: The IC50 was 8.5 µM.

Q: Which IC50 [1] does the source give for O=C(Nc1ccccc1)Nc1[nH]nc2nnc(-c3ccccc3)c(-c3ccccc3)c12 here?
A: Its IC50 is over 100 µM.

Q: What about the IC50 [2] of the same compound?
A: The IC50 was 2.93 µM.

Q: And the IC50 [4]?
A: The IC50 was over 100 µM.

Q: And the IC50 [3]?
A: The IC50 was 9 µM.

Q: Which IC50 [1] does the source give for CC(=O)Nc1nn(C(C)=O)c2nnc(-c3ccccc3)c(-c3ccccc3)c12 here?
A: Its IC50 is over 100 µM.

Q: And the IC50 [2]?
A: The IC50 was over 100 µM.

Q: What about the IC50 [4] of the same compound?
A: Its IC50 is over 100 µM.

Q: And the IC50 [3]?
A: Its IC50 is over 50 µM.

Q: Which IC50 [1] does the source give for Nc1[nH]nc2nnc(-c3ccc([N+](=O)[O-])cc3)c(-c3ccc([N+](=O)[O-])cc3)c12 here?
A: The IC50 was over 100 µM.

Q: And the IC50 [2]?
A: Its IC50 is over 100 µM.

Q: What about the IC50 [3] of the same compound?
A: Its IC50 is over 50 µM.

Q: Which IC50 [3] does the source give for CCNC(=O)Nc1[nH]nc2nnc(-c3ccco3)cc12 here?
A: Its IC50 is 8.8 µM.

Q: Which IC50 [1] does the source give for Nc1[nH]nc2nnc(-c3ccco3)cc12 here?
A: The IC50 was over 100 µM.

Q: And the IC50 [2]?
A: Its IC50 is over 100 µM.

Q: What about the IC50 [4] of the same compound?
A: The IC50 was over 100 µM.

Q: What about the IC50 [3] of the same compound?
A: Its IC50 is 5.3 µM.

Q: Which results are given for Nc1n[nH]c2nnc(-c3ccccc3)c(-c3ccccc3)c12?
A: IC50 [1]: > 100 µM; IC50 [2]: > 100 µM; IC50 [4]: > 100 µM; IC50 [3]: 3 µM and 6.1 µM

Q: What does the source list for Nc1nn(COCCO)c2nnc(-c3ccccc3)c(-c3ccccc3)c12?
A: IC50 [1]: > 100 µM; IC50 [2]: > 100 µM; IC50 [4]: > 100 µM; IC50 [3]: > 50 µM

Q: With CCNC(=O)Nc1[nH]nc2nnc(-c3ccccc3)c(-c3ccccc3)c12 as the compound, how does the IC50 [1] read?
A: Its IC50 is over 100 µM.

Q: What about the IC50 [2] of the same compound?
A: Its IC50 is 60.4 µM.

Q: And the IC50 [4]?
A: The IC50 was over 100 µM.

Q: What about the IC50 [3] of the same compound?
A: Its IC50 is 7.5 µM.

Q: With CC(=O)Nc1[nH]nc2nnc(-c3ccccc3)c(-c3ccccc3)c12 as the compound, how does the IC50 [1] read?
A: The IC50 was over 100 µM.

Q: And the IC50 [2]?
A: The IC50 was over 100 µM.

Q: What about the IC50 [4] of the same compound?
A: The IC50 was over 100 µM.

Q: And the IC50 [3]?
A: The IC50 was over 50 µM.

Q: Which IC50 [3] does the source give for CC/N=C(\S)Nc1[nH]nc2nnc(-c3ccco3)cc12 here?
A: The IC50 was over 100 µM.

Q: With Nc1n[nH]c2nnc(-c3ccccc3)cc12 as the compound, how does the IC50 [1] read?
A: Its IC50 is 80.8 µM.

Q: What about the IC50 [2] of the same compound?
A: The IC50 was over 100 µM.

Q: And the IC50 [3]?
A: The IC50 was over 50 µM.

Q: Which results are given for Nc1nn(Cc2ccccc2)c2nnc(-c3ccccc3)c(-c3ccccc3)c12?
A: IC50 [1]: > 100 µM; IC50 [2]: > 100 µM; IC50 [4]: > 100 µM; IC50 [3]: > 50 µM

Q: For CC(=O)n1nc(N)c2c(-c3ccccc3)c(-c3ccccc3)nnc21, which IC50 [1] is on record?
A: The IC50 was over 100 µM.

Q: What about the IC50 [2] of the same compound?
A: Its IC50 is over 100 µM.

Q: And the IC50 [4]?
A: The IC50 was over 100 µM.

Q: What about the IC50 [3] of the same compound?
A: The IC50 was over 50 µM.
